Assay results: ChEMBL document CHEMBL1135685, “Tumor-specific novel taxoid-monoclonal antibody conjugates” (J Med Chem, 2002)

Key:
Assay type in all cases: functional, cell-based
NCI/ADR-RES = test: In vitro cytotoxicity of compound against human MCF-7-MDR (breast) cancer cell line after 72 hr of drug exposure
Summary of the method: (§1)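 Cytotoxicity was measured as an IC50 on a panel of human cancer lines: A431 (epidermoid), A549 (non-small-cell lung), MCF7 (breast) and MCF7-MDR (breast). The parent, unmodified taxoids were tested on the same lines.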

A549 = test: In vitro cytotoxicity of compound against human A549 (non small cell lung) cancer cell line after 72 hr of drug exposure; settings: A549, 72 h; summary of the method: as §1
A-431 = test: In vitro cytotoxicity of compound against human A431 (epidermoid) cancer cell line after 72 hr of drug exposure; settings: A-431, 72 h; summary of the method: as §1

SMILES | IC50 (NCI/ADR-RES) [nM] | IC50 (A549) [nM] | IC50 (A-431) [nM]
CCC(=O)O[C@H]1C(=O)[C@@]2(C)[C@H]([C@H](OC(=O)c3ccccc3)[C@]3(O)C[C@H](OC(=O)[C@H](O)[C@H](C=C(C)C)NC(=O)OC(C)(C)C)C(C)=C1C3(C)C)[C@]1(OC(C)=O)CO[C@@H]1C[C@@H]2O | 2.2 | 0.1 | 0.09
CSSCCC(=O)O[C@H]1C(=O)[C@@]2(C)[C@H]([C@H](OC(=O)c3ccccc3)[C@]3(O)C[C@H](OC(=O)[C@H](O)[C@H](C=C(C)C)NC(=O)OC(C)(C)C)C(C)=C1C3(C)C)[C@]1(OC(C)=O)CO[C@@H]1C[C@@H]2O |  | 0.8 | 0.5
CSSCCC(=O)O[C@H]1C[C@H]2OC[C@@]2(OC(C)=O)[C@H]2[C@H](OC(=O)c3ccccc3)[C@]3(O)C[C@H](OC(=O)[C@H](O)[C@H](C=C(C)C)NC(=O)OC(C)(C)C)C(C)=C([C@@H](OC(=O)N4CCOCC4)C(=O)[C@]12C)C3(C)C |  |  | > 3
CCC(=O)O[C@H]1C(=O)[C@]2(C)[C@@H](OC(=O)CCSSC)C[C@H]3OC[C@@]3(OC(C)=O)[C@H]2[C@H](OC(=O)c2ccccc2)[C@]2(O)C[C@H](OC(=O)[C@H](O)[C@H](C=C(C)C)NC(=O)OC(C)(C)C)C(C)=C1C2(C)C |  |  | 2
CCC(=O)O[C@H]1C(=O)[C@@]2(C)[C@H]([C@H](OC(=O)c3ccccc3)[C@]3(O)C[C@H](OC(=O)[C@H](OC(=O)CCSSC)[C@H](C=C(C)C)NC(=O)OC(C)(C)C)C(C)=C1C3(C)C)[C@]1(OC(C)=O)CO[C@@H]1C[C@@H]2O |  | 0.9 | > 3
CSSc1cccc(C(=O)O[C@H]2C(=O)[C@@]3(C)[C@H]([C@H](OC(=O)c4ccccc4)[C@]4(O)C[C@H](OC(=O)[C@H](O)[C@H](C=C(C)C)NC(=O)OC(C)(C)C)C(C)=C2C4(C)C)[C@]2(OC(C)=O)CO[C@@H]2C[C@@H]3O)c1 |  | > 3 | > 3
CSSc1cccc(C(=O)O[C@H]2[C@@H]3[C@]4(OC(C)=O)CO[C@@H]4C[C@H](O)[C@@]3(C)C(=O)[C@H](OC(C)=O)C3=C(C)[C@@H](OC(=O)[C@H](O)[C@H](C=C(C)C)NC(=O)OC(C)(C)C)C[C@]2(O)C3(C)C)c1 |  | > 3 | > 3
CSSCC(=O)O[C@H]1C(=O)[C@@]2(C)[C@H]([C@H](OC(=O)c3ccccc3)[C@]3(O)C[C@H](OC(=O)[C@H](O)[C@H](C=C(C)C)NC(=O)OC(C)(C)C)C(C)=C1C3(C)C)[C@]1(OC(C)=O)CO[C@@H]1C[C@@H]2O |  | 0.8 | 0.7
CC(=O)O[C@H]1C(=O)[C@@]2(C)[C@H]([C@H](OC(=O)c3ccccc3)[C@]3(O)C[C@H](OC(=O)[C@H](O)[C@@H](NC(=O)c4ccccc4)c4ccccc4)C(C)=C1C3(C)C)[C@]1(OC(C)=O)CO[C@@H]1C[C@@H]2O [PACLITAXEL] | 299 |  | 
